In series [1] the target is GABA-A receptor; anion channel. Briefly: Binding affinity to picrotoxin site of the Gamma-aminobutyric acid receptor was measured using [35S]TBPS as radioligand. It counts as protein-complex assay. In a few lines:
(§1)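 Rat cerebral cortex membranes (female Sprague–Dawley) washed and held in 50 mM Tris-citrate pH 7.5. [35S]TBPS at 2 nM final, in NaBr. Incubated in triplicate for 90 min at 25 °C, then filtered and scintillation counted. Nonspecific binding with 10 μM TBPS or 100 μM picrotoxinin. IC50 by log probit from ≥5 concentrations; mean ± SEM of three experiments.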

Series [2] is filed under the species Mus musculus. As to the kind of experiment: Anticonvulsant activity in mice by inhibition of pentylenetetrazole induced seizures. In kind it is functional.
Series [3] is described as follows: Neurotoxic effects by rotarod test in mice. It counts as ADME, organism-based. The following applies: mouse, in vivo. The essentials:
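Rotorod test in mice after ip dosing in 30% polyethylene glycol (0.01 mL/g). TD50 from log probit analysis of dose–response data.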

The species entered for series [4] is Mus musculus. Briefly: Anticonvulsant activity in mice by maximal electroshock test. In kind it is functional. In a few lines:
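Maximal electroshock applied through corneal electrodes after 0.9% NaCl drops on the eyes. Compound given ip in 30% polyethylene glycol (0.01 mL/g). Protection defined as no tonic hind-limb extension past 90°. ED50 from log probit analysis of dose–response data.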
For orientation: Protection in the maximal electroshock model is a classic sign of anticonvulsant action.

For series [5], the species on record is Mus musculus. Briefly: Convulsant potency was determined by measuring the ability to produce seizures in mice. In kind it is functional. The essentials: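 Compound given ip in 30% polyethylene glycol (0.01 mL/g body weight). Mice observed for 30 min for seizure activity. Value is the CD50 for clonic convulsions, from log probit analysis; 95% fiducial limits given.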

In series [6] the target is GABA-A receptor; anion channel. As to the kind of experiment: Binding affinity to picrotoxin site of Gamma-aminobutyric acid receptor using [35S]TBPS as radioligand. It counts as protein-complex assay, Rattus norvegicus. In a few lines:
as §1

The subject of series [7] is Mus musculus. As to the kind of experiment: Concentration of brain at 40 min was determined after the compound was administered intraperitoneally at a dose 259 mg/kg in mice. It counts as functional. The settings on record: route intraperitoneal.
In series [8] the test system is Mus musculus. Briefly: Concentration of brain at 30 min was determined after the compound was administered intraperitoneally at a dose 259 mg/kg in mice. In kind it is functional. The settings on record: route intraperitoneal. In a few lines:
(§2)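 Female CF-1 mice dosed ip and decapitated at the set time, n = 3. Cerebral cortex frozen and homogenized at 4 °C in chloroform:methanol 2:1 with an internal standard. Lower phase analysed by capillary GC-FID with splitless injection. Concentration taken from the ratio to the internal standard, corrected for detector response and wet weight. Mean ± SEM.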

For series [9], the system named is Mus musculus. Briefly: Concentration of brain at 20 min was determined after the compound was administered intraperitoneally at a dose 259 mg/kg in mice. In kind it is functional. The following applies: route intraperitoneal. In a few lines:
as §2

Series [10] concerns Mus musculus. Briefly: Concentration of brain at 10 min was determined after the compound was administered intraperitoneally at a dose 259 mg/kg in mice. In kind it is functional. The settings on record: route intraperitoneal. In a few lines:
as §2

Series [11] has as its system Mus musculus. Briefly: Concentration of brain at 5 min was determined after the compound was administered intraperitoneally at a dose 259 mg/kg in mice. It counts as functional. The following applies: route intraperitoneal. In a few lines: as §2

The IC50 is the concentration that gives 50% inhibition. The ED50 is the midpoint of the dose-response relation. The term TD50 denotes the dose at which the toxic effect under study appears in half of the subjects. Low values mean harm at a small dose, high ones harm only at a large dose.

In series [1], `CCC1(C)CCSC1=O` (stereo not given) displayed an IC50 of 330 µM.

Turning to `CC1CCOC1=O` (stereo not given), the median effective dose (ED50) in the series listed under Mus musculus [2] and in the series listed under Mus musculus [4] was above 500 mg/kg throughout. The compound further gave an IC50 in [1] above 10000 µM. In series [3], this compound returned a TD50 above 500 mg/kg.

For `CC(C)C1(C(C)C)CCOC1=O`, the ED50 in the series filed under Mus musculus [2] stood at 137 mg/kg. This compound also yielded an IC50 in series [1] of 220 µM.

`CC(C)C1CCOC1=O` (stereo not given): the values for the 50% effective dose (ED50) in the series listed under Mus musculus [2] and in the series listed under Mus musculus [4] were 150 mg/kg and above 400 mg/kg, respectively. The same compound yielded an IC50 in [1] of 2000 µM. This compound also gave a TD50 in series [3] above 400 mg/kg.

Consider `CC(C)C1COC(=O)C1` (stereo not given), for which the CD50 in the series filed under Mus musculus [5] is 15 mg/kg. For the same compound, the half-inhibitory concentration (IC50) in series [1] came out at 42000 µM.

For the compound `CC(C)(C)C1COC(=O)C1` (stereo not given), the CD50 in the series filed under Mus musculus [5] turned out to be 5.5 mg/kg. Further, the concentration for half-maximal inhibition (IC50) in series [6] was 13 mM.

For the compound `CC(C)(C)C1CCSC1=O` (stereo not given), the 50% effective dose (ED50) in the series listed under Mus musculus [2] was 244 mg/kg; in the series listed under Mus musculus [4] it was above 500 mg/kg. The IC50 in series [1] was 190 µM. In series [3], the TD50 was above 500 mg/kg.

`CC1CCSC1=O` (stereo not given): the median effective dose (ED50) in the series listed under Mus musculus [2] and in the series filed under Mus musculus [4] was 91 mg/kg throughout. Moreover, the concentration for half-maximal inhibition (IC50) in [1] turned out to be 4400 µM.

In the case of `CC1(C)CCSC1=O`, the values for the ED50 in the series filed under Mus musculus [2] and in the series filed under Mus musculus [4] were 208 mg/kg and 369 mg/kg, respectively. Further, in [1], the IC50 was 920 µM. The compound also returned a TD50 in series [3] of 220 mg/kg.

`CCC1(C)CSC(=O)C1` (stereo not given) displayed a CD50 in the series filed under Mus musculus [5] of 3.5 mg/kg.

As to `CC(C)C1CCSC1=O` (stereo not given), the ED50 in the series filed under Mus musculus [2] was 145 mg/kg; in the series filed under Mus musculus [4], above 500 mg/kg. In series [6], this compound displayed a 50% inhibitory concentration (IC50) of 0.26 mM. The TD50 in series [3] is above 500 mg/kg.

For the compound `CCC1CCOC1=O` (stereo not given), the ED50 in the series filed under Mus musculus [2] and in the series listed under Mus musculus [4] was above 500 mg/kg throughout. Moreover, in series [6], the IC50 was found to be 8.5 mM. Further, the TD50 in [3] is above 500 mg/kg.

Regarding `CCC1(C)CC(=O)OC1(C)C` (stereo not given), in the series filed under Mus musculus [5], the CD50 is 8.2 mg/kg. Besides, in series [6], the half-inhibitory concentration (IC50) amounted to 22 mM.

Take `CCC1(CC)CCSC1=O`: the figures for the ED50 in the series listed under Mus musculus [2] and in the series listed under Mus musculus [4] were 104 mg/kg and 374 mg/kg, respectively. This compound also showed an IC50 in series [1] of 260 µM. In [3], this compound came in with a TD50 of 285 mg/kg.

With `CC(C)C1(C(C)C)CCSC1=O`, the ED50 in the series filed under Mus musculus [2] and in the series filed under Mus musculus [4] was above 500 mg/kg throughout. The concentration for half-maximal inhibition (IC50) in [1] was 74 µM. Moreover, the TD50 in series [3] is above 500 mg/kg.

Turning to `CC1(C)CCOC1=O`, the ED50 in the series listed under Mus musculus [2] and in the series listed under Mus musculus [4] was above 500 mg/kg in each case. Moreover, the IC50 in [6] turned out to be 9.2 mM. This compound also yielded a TD50 in [3] above 500 mg/kg.

Turning to `CCC1(C)CCOC1=O` (stereo not given), the ED50 in the series filed under Mus musculus [2] was 259 mg/kg; in the series listed under Mus musculus [4], above 500 mg/kg. In addition, the Brain concentration in the series on Mus musculus [7] was 0.88 mM; in the series on Mus musculus [8], 1.21 mM; in the series on Mus musculus [9] it was 1.35 mM; in the series with Mus musculus [10], 1.83 mM; in the series on Mus musculus [11] it was 2.97 mM. In addition, the half-maximal inhibitory concentration (IC50) in series [6] came to 2.3 mM. For the same compound, the TD50 in series [3] was 621 mg/kg.

As to `CC(C)C1(C)CCOC1=O` (stereo not given), the ED50 in the series listed under Mus musculus [2] was 198 mg/kg; in the series listed under Mus musculus [4] it was above 500 mg/kg. The IC50 in series [1] worked out at 850 µM. In series [3], this compound yielded a TD50 of 278 mg/kg.

On to `CC(C)(C)C1CCOC1=O` (stereo not given), for which the ED50 in the series listed under Mus musculus [2] worked out at 145 mg/kg; in the series filed under Mus musculus [4] it was 375 mg/kg. The IC50 in [6] was found to be 0.99 mM. For the same compound, the TD50 in series [3] is above 500 mg/kg.

Consider `CCC1(CC)CCOC1=O`, for which the median effective dose (ED50) in the series filed under Mus musculus [2] worked out at 191 mg/kg; in the series listed under Mus musculus [4], 463 mg/kg. This compound gave a half-inhibitory concentration (IC50) in [6] of 0.75 mM. Also, in series [3], the TD50 amounted to 416 mg/kg.

As to `CCC1CCSC1=O` (stereo not given), the ED50 in the series listed under Mus musculus [2] stood at 414 mg/kg; in the series listed under Mus musculus [4] it was 232 mg/kg. Besides, the IC50 in [1] stood at 1500 µM. For the same compound, in series [3], the TD50 is above 500 mg/kg.

For `CCC1(C)COC(=O)C1` (stereo not given), in the series listed under Mus musculus [5], the CD50 is 20 mg/kg. In addition, the IC50 in series [1] turned out to be 55000 µM.

Turning to `CC(C)C1(C)CCSC1=O` (stereo not given), the ED50 is 154 mg/kg in the series listed under Mus musculus [2] and above 500 mg/kg in the series listed under Mus musculus [4]. Besides, in series [1], the concentration for half-maximal inhibition (IC50) came out at 140 µM. Moreover, the TD50 in series [3] is above 500 mg/kg.

The values are drawn from ChEMBL document CHEMBL1125676, “Synthesis and structure-activity studies of alkyl-substituted gamma-butyrolactones and gamma-thiobutyrolactones: ligands for the picrotoxin receptor” (J Med Chem, 1991).
